Assays:
[1] = (§1) Ratio of IC50 against A2780cisR (cisplatin resistant) to the IC50 of parent; format: functional
K562 = test: Inhibition of cell growth by 50% in human leukemia cell line (K562) was determined using microculture tetrazolium (MTT) assay.; format: functional, cell-based
In short: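 K562 human leukaemia cells given drug for 1 h; growth then measured by MTT assay; IC50 is the dose giving 50% growth inhibition versus drug-free controls.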

Nucleic Acid [2] = test: The concentration of compound required for 50% cross linking of plasmid pBR322 DNA was investigated using an assay involving linear double stranded DNA; format: functional
In short: (§2)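 pBR322 cut with HindIII, dephosphorylated, then 5'-end-labelled with [γ-32P]ATP by T4 kinase; about 10 ng per reaction. Drug at 0.001–10 μM in 25 mM triethanolamine/1 mM EDTA, pH 7.2, 37 °C, 2 h. Stopped, then ethanol-precipitated; strands separated in 30% DMSO at 90 °C for 2 min; run on neutral 0.8% agarose. Autoradiograph read by laser densitometry; XL50 is the dose giving 50% double-stranded (cross-linked) DNA.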

CH1 [3] = test: Inhibition of cell growth in human ovarian carcinoma cell line (CH1-cis-R,cisplatin resistant) using the 96 hour continuous exposure sulforhodamine B (SRB) growth delay assay; format: functional, cell-based; conditions: CH1cisR
In short: (§3)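 Human ovarian lines seeded in 96-well plates and left to attach overnight. Compounds dissolved in DMSO (20 mM stock), diluted in medium, added to quadruplicate wells at final 2.5 nM–100 μM; continuous exposure 96 h at 37 °C. Cells fixed in 10% TCA, stained with 0.4% SRB, dye taken up in 10 mM Tris, A540 read. IC50 taken relative to 8 untreated wells.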

[4] = (§4) Ratio of IC50 against human ovarian carcinoma cell line (CH1)cisR (cisplatin resistant) to the IC50 of parent; format: functional
A2780cisR = test: as §1; format: functional
carcinoma cell line = test: as §4; format: functional
A2780 [5] = test: Growth inhibition in human ovarian carcinoma cell line (A2780cisR,cisplatin-resistant) using the 96 hour exposure sulforhodamine B (SRB) growth delay assay; format: functional, cell-based; conditions: A2780, 96 h; in short: as §3
A2780 [6] = test: Inhibition of cell growth in human ovarian carcinoma cell line (A2780) using the 96 hour continuous exposure sulforhodamine B (SRB) growth delay assay; format: functional, cell-based; in short: as §3
SK-OV-3 = test: Inhibition of cell growth in human ovarian carcinoma cell line(SKOV-3) using the 96 hour continuous exposure sulforhodamine B (SRB) growth delay assay; format: functional, cell-based; in short: as §3
CH1 [7] = test: Inhibition of cell growth in human ovarian carcinoma cell line (CH1) was determined using the 96 hour continuous exposure sulforhodamine B (SRB) growth delay assay.; format: functional, cell-based; conditions: CH1, 96 h; in short: as §3
CH1 [8] = test: Inhibition of cell growth in human ovarian carcinoma cell line (CH1-cis-R,cisplatin resistant) using the 96 hour exposure sulforhodamine B (SRB) growth delay assay; format: functional, cell-based
In short: (§5)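 Cells seeded in growth medium and allowed to attach overnight, then given drug (20 mM DMSO stock diluted in medium) in quadruplicate wells at final 100 μM to 2.5 nM for 96 h at 37 °C. Fixed with 10% trichloroacetic acid on ice, stained 0.4% sulforhodamine B, dye solubilised in 10 mM Tris base, absorbance 540 nm; IC50 from concentration versus % absorbance against 8 untreated wells.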

A2780 [9] = test: Inhibition of cell growth in human ovarian carcinoma cell line (A2780cisR,cisplatin-resistant)using the 96 hour continuous exposure sulforhodamine B (SRB) growth delay assay; format: functional, cell-based; in short: as §5
Nucleic Acid [10] = test: Concentration of compound required for 50% cross linking of plasmid pBR322 DNA was investigated using an assay involving linear double stranded DNA; format: functional; in short: as §2

Molecule	Ratio [1]	IC50 (K562) [nM]	XL50 (Nucleic Acid [2]) [µM]	IC50 (CH1 [3]) [nM]	Ratio [4]	IC50 (SK-OV-3; Homo sapiens, SK-OV-3, 96 h) [nM]	IC50 (CH1 [7]) [nM]	also measured
COc1cc2c(cc1OCCCOc1cc3c(cc1OC)C(=O)N1CCC[C@H]1C=N3)N=C[C@@H]1CCCN1C2=O [DSB-120]	29.2	250	0.055	22	0.7	–	–	–
CISPLATIN [listing 1 of 2 here]	–	–	–	–	–	–	–	Ratio (A2780cisR): 32; Ratio (carcinoma cell line): 6.1
C=C1C[C@H]2C(=O)Nc3cc(OCCCOc4cc5c(cc4OC)C(=O)N4CC(=C)C[C@H]4C(=O)N5)c(OC)cc3C(=O)N2C1	4.4	–	–	2900	3.5	28000	570	IC50 (A2780 [5]): 11000 nM; IC50 (A2780 [6]; Homo sapiens, A2780, 96 h): 2500 nM
CISPLATIN [listing 2 of 2 here]	–	–	–	–	–	–	–	IC50 (CH1 [8]): 1100 nM; IC50 (A2780 [6]; a2780): 265 nM; IC50 (A2780 [9]): 8400 nM; IC50 (SK-OV-3; sk-ov-3): 10500 nM
C=C1C[C@H]2C=Nc3cc(OCCCOc4cc5c(cc4OC)C(=O)N4CC(=C)C[C@H]4C=N5)c(OC)cc3C(=O)N2C1 [SJG-136]	1.1	42.5	0.045	0.6	5	9.1	0.12	–
N[C@@H](Cc1ccc(N(CCCl)CCCl)cc1)C(=O)O	–	–	–	–	–	–	–	XL50 (Nucleic Acid [10]): 20 µM

Source: ChEMBL document CHEMBL1134359, “Design, synthesis, and evaluation of a novel pyrrolobenzodiazepine DNA-interactive agent with highly efficient cross-linking ability and potent cytotoxicity” (J Med Chem, 2001)
